# Calls of active or inactive are those of the source. No cut-off for these calls is given here.
# Key:
# [1] = test system: Eimeria acervulina; assay: Anticococcidal activity against Eimeria acervulina infected chick at 75 to 150 ppm; type: functional, organism-based
# Summary of the method: (§1)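 In vivo test in the minibird assay for coccidiosis (MAC) using Eimeria-infected chickens. Compounds were tested as purified material. Activity in this assay guided fractionation of the fungal extract.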
# [2] = test system: Eimeria praecox; assay: Anticococcidal activity against Eimeria praecox infected chick assessed as reduction of oocyst at 150 ppm after 48 hrs relative to control; type: functional; summary of the method: as §1
# [3] = test system: Eimeria maxima; assay: Anticococcidal activity against Eimeria maxima infected chick assessed as reduction of oocyst at 75 ppm after 48 hrs relative to control; type: functional, organism-based; summary of the method: as §1
# [4] = test system: Eimeria acervulina; assay: Anticococcidal activity against Eimeria acervulina infected chick assessed as reduction of oocyst at 150 ppm after 48 hrs relative to control; type: functional; parameters: scale not given: the % may be the effect or the level left; summary of the method: as §1
# [5] = test system: Eimeria mitis; assay: Anticococcidal activity against Eimeria mitis infected chick at 75 to 150 ppm; type: functional, organism-based; summary of the method: as §1
# [6] = test system: Eimeria maxima; assay: Anticococcidal activity against Eimeria maxima infected chick assessed as reduction of oocyst at 150 ppm after 48 hrs relative to control; type: functional, organism-based; summary of the method: as §1
# [7] = test system: Eimeria praecox; assay: Anticococcidal activity against Eimeria praecox infected chick assessed as reduction of oocyst at 75 ppm after 48 hrs relative to control; type: functional; summary of the method: as §1
# [8] = test system: Eimeria tenella; assay: Anticococcidal activity against Eimeria tenella infected chick at 75 to 150 ppm; type: functional, organism-based; summary of the method: as §1
# [9] = test system: Eimeria praecox; assay: Anticococcidal activity against Eimeria praecox infected chick at 75 to 150 ppm; type: functional; summary of the method: as §1
# [10] = test system: Eimeria tenella; assay: Anticococcidal activity against Eimeria tenella infected chick assessed as reduction of oocyst at 150 ppm after 48 hrs relative to control; type: functional; parameters: scale not given: the % may be the effect or the level left; summary of the method: as §1
# [11] = test system: Eimeria acervulina; assay: Anticococcidal activity against Eimeria acervulina infected chick assessed as reduction of oocyst at 75 ppm after 48 hrs relative to control; type: functional; parameters: scale not given: the % may be the effect or the level left; summary of the method: as §1
# [12] = test system: Eimeria maxima; assay: Anticococcidal activity against Eimeria maxima infected chick at 75 to 150 ppm; type: functional, organism-based; summary of the method: as §1
# [13] = test system: HFF; assay: Cytotoxicity against human HFF cells at 500 ppm by Ex-Bes assay; type: cell-based
# [14] = test system: Eimeria mitis; assay: Anticococcidal activity against Eimeria mitis infected chick assessed as reduction of oocyst at 150 ppm after 48 hrs relative to control; type: functional; parameters: scale not given: the % may be the effect or the level left; summary of the method: as §1
# [15] = test system: Besnoitia jellisoni; assay: Antiprotozoal activity against Besnoitia jellisoni trophozoites in HFF cells assessed as intactness of cell monolayer after 4 days by Ex-Bes assay; type: functional; details: 96 h, read-out: ED50 (the source's name)
# Summary of the method: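 Whole-cell in vitro Ex-Bes (extended Besnoitia) assay: B. jellisoni trachyzoites treated with test compounds. ED50 is the concentration giving 50% reduction of trachyzoites relative to an untreated control, read visually. Value is the average of two experiments run in duplicate.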
# [16] = test system: HFF; assay: Cytotoxicity against human HFF cells at 1 ug/ml by Ex-Bes assay; type: cell-based
# [17] = test system: HFF; assay: Cytotoxicity against human HFF cells at =< 0.125 ug/ml by Ex-Bes assay; type: cell-based
# [18] = test system: Eimeria praecox; assay: Anticococcidal activity against Eimeria praecox infected chick at 416 ppm, po; type: functional; summary of the method: as §1
# [19] = test system: Eimeria praecox; assay: Anticococcidal activity against Eimeria praecox infected chick at 28 mg/kg, ip; type: functional, organism-based; parameters: dose 28 mg/kg; summary of the method: as §1
# [20] = test system: Eimeria acervulina; assay: Anticococcidal activity against Eimeria acervulina infected chick at 416 ppm, po; type: functional, organism-based; summary of the method: as §1
# [21] = test system: Eimeria maxima; assay: Anticococcidal activity against Eimeria maxima infected chick at 28 mg/kg, ip; type: functional, organism-based; parameters: dose 28 mg/kg; summary of the method: as §1
# [22] = test system: Eimeria acervulina; assay: Anticococcidal activity against Eimeria acervulina infected chick at 28 mg/kg, ip; type: functional, organism-based; parameters: dose 28 mg/kg; summary of the method: as §1
# [23] = test system: Eimeria mitis; assay: Anticococcidal activity against Eimeria mitis infected chick at 28 mg/kg, ip; type: functional, organism-based; parameters: dose 28 mg/kg; summary of the method: as §1
# [24] = test system: Eimeria maxima; assay: Anticococcidal activity against Eimeria maxima infected chick at 416 ppm, po; type: functional, organism-based; summary of the method: as §1
# [25] = test system: Eimeria mitis; assay: Anticococcidal activity against Eimeria mitis infected chick at 416 ppm, po; type: functional, organism-based; summary of the method: as §1
# [26] = test system: Eimeria tenella; assay: Anticococcidal activity against Eimeria tenella infected chick at 416 ppm, po; type: functional, organism-based; summary of the method: as §1
# [27] = test system: Eimeria tenella; assay: Anticococcidal activity against Eimeria tenella infected chick at 28 mg/kg, ip; type: functional, organism-based; parameters: dose 28 mg/kg; summary of the method: as §1
compound,measurement,setting,value
CC1=C[C@@]2(C)O[C@@H](C)[C@@](C)(O)[C@H]2[C@@H]1/C=C/C=C/C=C/C=C/C1(C)C2OC(=O)C1(C)C(=O)C2C (stereo partly drawn) [COCCIDIOSTATIN A],Activity,[1],Active
same,Activity,[2],inactive
same,Activity,[3],inactive
same,Activity,[4],74%
same,Activity,[5],Active
same,Activity,[6],inactive
same,Activity,[7],inactive
same,Activity,[8],Active
same,Activity,[9],Active
same,Activity,[10],59%
same,Activity,[11],64%
same,Activity,[12],Active
same,Activity,[13],Non-toxic
same,Activity,[14],44%
CCC(=O)CCCCC[C@@H]1NC(=O)[C@H]2CCCCN2C(=O)[C@H]([C@@H](C)CC)NC(=O)[C@H](Cc2cn(OC)c3ccccc23)NC1=O [APICIDIN],EC50,[15],< 280 nM
same,Activity,[16],Toxic
same,Activity,[17],Non-toxic
CC(=C/C(C)=C\[C@]1(C)O[C@@H](C)[C@]2(C)O[C@@H]21)/C=C(C)\C=C(C)/C=C(\C)[C@@H]1OC(=O)C(C)(C)C(=O)[C@H]1C [EMECORRGATIN A],Activity,[18],inactive
same,Activity,[19],inactive
same,Activity,[20],inactive
same,EC50,[15],1390 nM
same,Activity,[21],inactive
same,Activity,[22],inactive
same,Activity,[23],inactive
same,Activity,[24],inactive
same,Activity,[25],inactive
same,Activity,[26],inactive
same,Activity,[27],inactive
